Results from ChEMBL document CHEMBL4265871, “Novel alkylated azoles as potent antifungals” (Eur J Med Chem, 2017).
≈ marks a conversion by molar mass, not a printed value.

Key:
Format in all cases: functional
[1] = tested on: Candida albicans; assay: Antifungal activity against Candida albicans ATCC 10231 incubated for 48 hrs by modified CLSI M27-A3 protocol based method; conditions: ATCC 10231, 48 h; for MIC: read-out: MIC100
Method in brief: (§1)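 For C. albicans ATCC 10231, C. krusei ATCC 6258 and C. parapsilosis ATCC 22019, MIC-0 was read, meaning complete growth inhibition. For azole controls, MIC-2 (50% growth inhibition) was reported instead. Caspofungin and voriconazole were tested here; other controls came from earlier work.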

[2] = tested on: Candida albicans; assay: Antifungal activity against Candida albicans ATCC 64124 incubated for 48 hrs by modified CLSI M27-A3 protocol based method; conditions: ATCC 64124, 48 h
[3] = tested on: Candida albicans; assay: Antifungal activity against ITC and FLC-susceptible Candida albicans ATCC MYA-2876 incubated for 48 hrs by modified CLSI M27-A3 protocol based method; conditions: ATCC MYA-2876, 48 h
Method in brief: (§2)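 Because these Candida strains show trailing growth, MIC-2 was read, meaning 50% growth inhibition. Caspofungin and voriconazole were tested here; other controls came from earlier work.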

[4] = tested on: Candida albicans; assay: Antifungal activity against ITC and FLC-resistant Candida albicans ATCC MYA-90819 incubated for 48 hrs by modified CLSI M27-A3 protocol based method; conditions: ATCC MYA-90819, 48 h
[5] = tested on: Candida albicans; assay: Antifungal activity against ITC and FLC-susceptible Candida albicans ATCC MYA-2310 incubated for 48 hrs by modified CLSI M27-A3 protocol based method; conditions: ATCC MYA-2310, 48 h
[6] = tested on: Candida albicans; assay: Antifungal activity against ITC and FLC-resistant Candida albicans ATCC 1237 incubated for 48 hrs by modified CLSI M27-A3 protocol based method; conditions: ATCC 1237, 48 h; method in brief: as §2
[7] = tested on: Candida albicans; assay: Antifungal activity against ITC and FLC-resistant Candida albicans ATCC MYA-1003 incubated for 48 hrs by modified CLSI M27-A3 protocol based method; conditions: ATCC MYA-1003, 48 h; method in brief: as §2
[8] = tested on: Nakaseomyces glabratus; assay: Antifungal activity against Candida glabrata ATCC 2001 incubated for 48 hrs by modified CLSI M27-A3 protocol based method; conditions: ATCC 2001, 48 h
[9] = tested on: Pichia kudriavzevii; assay: Antifungal activity against Candida krusei ATCC 6258 incubated for 48 hrs by modified CLSI M27-A3 protocol based method; conditions: ATCC 6258, 48 h; for MIC: read-out: MIC100; method in brief: as §1
[10] = tested on: Candida parapsilosis; assay: Antifungal activity against Candida parapsilosis ATCC 22019 incubated for 48 hrs by modified CLSI M27-A3 protocol based method; conditions: Lodderomyces parapsilosis, ATCC 22019, 48 h; for MIC: read-out: MIC100; method in brief: as §1
[11] = tested on: Aspergillus flavus; assay: Antifungal activity against Aspergillus flavus ATCC MYA-3631 incubated for 48 hrs by CLSI M38-A2 protocol based method; conditions: ATCC MYA-3631, 48 h; for MIC: read-out: MIC100
[12] = tested on: Aspergillus nidulans; assay: Antifungal activity against Aspergillus nidulans ATCC 38163 incubated for 48 hrs by CLSI M38-A2 protocol based method; conditions: ATCC 38163, 48 h; for MIC: read-out: MIC100
[13] = tested on: Aspergillus terreus; assay: Antifungal activity against Aspergillus terreus ATCC MYA-3633 incubated for 48 hrs by CLSI M38-A2 protocol based method; conditions: ATCC MYA-3633, 48 h; for MIC: read-out: MIC100

Structure (SMILES)	MIC [1] [µM]	MIC50 [2] [µM]	MIC50 [3] [µM]	MIC50 [4] [µM]	MIC50 [5] [µM]	MIC50 [6] [µM]	MIC50 [7] [µM]	MIC50 [8] [µM]	MIC [9] [µM]	MIC [10] [µM]	MIC [11] [µM]	MIC [12] [µM]	MIC [13] [µM]	other results
CCCCCCC(O)(Cn1cncn1)c1cccc(F)c1 (centres undefined)	> 107	> 107	6.7 (≈ 1.95 µg/mL)	6.7 (≈ 1.95 µg/mL)	6.7 (≈ 1.95 µg/mL)	3.3 (≈ 0.962 µg/mL)	107 (≈ 31.3 µg/mL)	26.8 (≈ 7.81 µg/mL)	13.4 (≈ 3.9 µg/mL)	6.7 (≈ 1.95 µg/mL)	> 107	13.4 (≈ 3.9 µg/mL)	107 (≈ 31.3 µg/mL)	–
CCC(O)(Cn1cncn1)c1ccc(F)cc1F (centres undefined)	61.6 (≈ 15.6 µg/mL)	> 124	61.6 (≈ 15.6 µg/mL)	124 (≈ 31.3 µg/mL)	> 124	> 124	30.8 (≈ 7.8 µg/mL)	> 124	30.8 (≈ 7.8 µg/mL)	1.9 (≈ 0.481 µg/mL)	> 124	124 (≈ 31.3 µg/mL)	> 124	–
CCCC(O)(Cn1cncn1)c1ccc(F)cc1F (centres undefined)	14.6 (≈ 3.9 µg/mL)	117 (≈ 31.3 µg/mL)	58.4 (≈ 15.6 µg/mL)	58.4 (≈ 15.6 µg/mL)	29.2 (≈ 7.8 µg/mL)	117 (≈ 31.3 µg/mL)	14.6 (≈ 3.9 µg/mL)	> 117	0.22 (≈ 0.0588 µg/mL)	0.22 (≈ 0.0588 µg/mL)	> 117	29.2 (≈ 7.8 µg/mL)	58.4 (≈ 15.6 µg/mL)	–
CCCCCC(O)(Cn1cncn1)c1cccc(Cl)c1 (centres undefined)	> 106	106 (≈ 31.3 µg/mL)	> 106	13.3 (≈ 3.91 µg/mL)	6.6 (≈ 1.94 µg/mL)	6.6 (≈ 1.94 µg/mL)	> 106	> 106	> 106	> 106	13.3 (≈ 3.91 µg/mL)	0.2 (≈ 0.0588 µg/mL)	1.6 (≈ 0.47 µg/mL)	–
CCCCCC(O)(Cn1cncn1)c1cccc(F)c1 (centres undefined)	> 113	> 113	14.1 (≈ 3.91 µg/mL)	14.1 (≈ 3.91 µg/mL)	14.1 (≈ 3.91 µg/mL)	14.1 (≈ 3.91 µg/mL)	> 113	28.1 (≈ 7.79 µg/mL)	14.1 (≈ 3.91 µg/mL)	14.1 (≈ 3.91 µg/mL)	≥ 113	0.87 (≈ 0.241 µg/mL)	14.1 (≈ 3.91 µg/mL)	–
CCC(O)(Cn1cncn1)c1ccc(Cl)cc1Cl (centres undefined)	13.6 (≈ 3.89 µg/mL)	> 109	3.4 (≈ 0.973 µg/mL)	0.84 (≈ 0.24 µg/mL)	3.4 (≈ 0.973 µg/mL)	3.4 (≈ 0.973 µg/mL)	6.8 (≈ 1.95 µg/mL)	13.6 (≈ 3.89 µg/mL)	3.4 (≈ 0.973 µg/mL)	< 0.1	54.5 (≈ 15.6 µg/mL)	27.3 (≈ 7.81 µg/mL)	13.6 (≈ 3.89 µg/mL)	–
CCC(C)n1ncn(-c2ccc(N3CCN(c4ccc(OCC5COC(Cn6cncn6)(c6ccc(Cl)cc6Cl)O5)cc4)CC3)cc2)c1=O (centres undefined) [ITRACONAZOLE]	–	> 88.6	11.1 (≈ 7.83 µg/mL)	44.4 (≈ 31.3 µg/mL)	44.4 (≈ 31.3 µg/mL)	44.4 (≈ 31.3 µg/mL)	44.4 (≈ 31.3 µg/mL)	11.1 (≈ 7.83 µg/mL)	–	–	–	–	–	MIC50 [1]: 0.71 µM (≈ 0.501 µg/mL); MIC50 [9]: 0.68 µM (≈ 0.48 µg/mL); MIC50 [10]: 0.17 µM (≈ 0.12 µg/mL); MIC50 [11]: 0.68 µM (≈ 0.48 µg/mL); MIC50 [12]: 0.28 µM (≈ 0.198 µg/mL); MIC50 [13]: 1.4 µM (≈ 0.988 µg/mL)
CC(O)(Cn1cncn1)c1ccc(Cl)cc1Cl (centres undefined)	> 115	> 115	28.7 (≈ 7.81 µg/mL)	7.2 (≈ 1.96 µg/mL)	> 115	> 115	> 115	14.3 (≈ 3.89 µg/mL)	14.3 (≈ 3.89 µg/mL)	0.88 (≈ 0.239 µg/mL)	> 115	7.2 (≈ 1.96 µg/mL)	> 115	–
CCCCCCC(O)(Cn1cncn1)c1cccc(Cl)c1 (centres undefined)	> 102	102 (≈ 31.3 µg/mL)	> 102	25.3 (≈ 7.79 µg/mL)	25.3 (≈ 7.79 µg/mL)	25.3 (≈ 7.79 µg/mL)	> 102	> 102	> 102	> 102	> 102	12.7 (≈ 3.91 µg/mL)	> 102	–
CC[C@H](C)C[C@H](C)CCCCCCCCC(=O)N[C@H]1C[C@@H](O)[C@@H](NCCN)NC(=O)[C@@H]2[C@@H](O)CCN2C(=O)[C@H]([C@H](O)CCN)NC(=O)[C@H]([C@H](O)[C@@H](O)c2ccc(O)cc2)NC(=O)[C@@H]2C[C@@H](O)CN2C(=O)[C@H]([C@@H](C)O)NC1=O [CASPOFUNGIN]	0.8 (≈ 0.875 µg/mL)	–	–	–	–	–	–	–	0.4 (≈ 0.437 µg/mL)	1.6 (≈ 1.75 µg/mL)	> 25.8	> 26	> 25.8	MIC [2]: 0.2 µM (≈ 0.219 µg/mL); MIC ([3]; read-out: MIC100): 0.05 µM (≈ 0.0547 µg/mL); MIC [4]: 0.1 µM (≈ 0.109 µg/mL); MIC ([5]; read-out: MIC100): 0.1 µM (≈ 0.109 µg/mL); MIC ([6]; read-out: MIC100): 0.2 µM (≈ 0.219 µg/mL); MIC ([7]; read-out: MIC100): 0.4 µM (≈ 0.437 µg/mL); MIC [8]: 0.05 µM (≈ 0.0547 µg/mL)
N[n+]1cnn(CC(=O)c2ccc(Cl)cc2Cl)c1	> 102	> 102	> 102	> 102	> 102	> 102	> 102	> 102	> 102	> 102	> 102	> 102	> 102	–
CCCCCCCCCCCCC(O)(Cn1cncn1)c1ccc(F)cc1F (centres undefined)	> 79.5	> 79.5	19.8 (≈ 7.79 µg/mL)	> 79.5	19.8 (≈ 7.79 µg/mL)	19.8 (≈ 7.79 µg/mL)	> 79.5	2.5 (≈ 0.984 µg/mL)	> 79.5	5 (≈ 1.97 µg/mL)	> 79.5	1.2 (≈ 0.472 µg/mL)	9.9 (≈ 3.9 µg/mL)	–
CC(O)(Cn1cncn1)c1ccc(F)cc1F (centres undefined)	> 131	> 131	> 131	> 131	> 131	> 131	65.2 (≈ 15.6 µg/mL)	> 131	> 131	16.3 (≈ 3.9 µg/mL)	> 131	131 (≈ 31.3 µg/mL)	> 131	–
